According to ChEMBL document CHEMBL1135562, “Cyclic acid anhydrides as a new class of potent, selective and non-peptidic inhibitors of geranylgeranyl transferase” (Bioorg Med Chem Lett, 2002):

Experiments:
[1] = molecular target: T1, Protein farnesyltransferase (Homo sapiens, UniProt P49354+P49356); test: In vitro inhibition of farnesyl-protein transferase; format: protein-complex assay
How it was run: (§1)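 Recombinant human FPTase; substrate recombinant human wild-type H-Ras with [1-(n)-3H]farnesylpyrophosphate (555 GBq/mmol). Enzyme activity is the [3H]farnesyl transferred to Ras, measured by filter binding. IC50 is the concentration giving 50% inhibition of specific activity, fitted by non-linear regression to a dose–response curve.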

[2] = molecular target: T2, Geranylgeranyl transferase type I (Homo sapiens, UniProt P49354+P53609); test: In vitro inhibition of geranylgeranyl-protein transferase type-I; format: protein-complex assay
How it was run: (§2)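 Recombinant human GGPTase-I; substrate recombinant human H-Ras CVLL with [1-(n)-3H]geranylgeranylpyrophosphate (615 GBq/mmol). Activity is the [3H]geranylgeranyl transferred to Ras, measured by filter binding. IC50 is the concentration inhibiting specific activity by 50%, derived by non-linear regression fit to a dose–response curve.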

[3] = molecular target: T1, Protein farnesyltransferase; test: In vitro inhibition of Farnesyltransferase; format: protein-complex assay; how it was run: as §1
[4] = molecular target: T2, Geranylgeranyl transferase type I; test: In vitro inhibition of Geranylgeranyl transferase type I; format: protein-complex assay; how it was run: as §2
[5] = In vitro inhibition of geranylgeranyl-protein transferase type-II; parameters: species or system Homo sapiens
[6] = molecular target: T3, Protein farnesyl/geranylgeranyl transferase (Homo sapiens) (UniProt P49354+P49356+P53609); test: Ratio of human Farnesyltransferase to human Geranylgeranyl transferase type I activity as IC50; 900:500; format: protein-complex assay
[7] = molecular target: T3, Protein farnesyl/geranylgeranyl transferase (Homo sapiens); test: Ratio of human Farnesyltransferase to human Geranylgeranyl transferase type I activity as IC50; 166:252; format: protein-complex assay

Row | Compound | IC50 [1] | IC50 [2] | further results
1 | CC(C)CCCC(C)CCCC(C)CCCC1=CCC2C(=O)OC(=O)C2C1 (configuration not stated) | > 1000 µM | 20.8 µM | 
2 | CC(C)=CCC/C(C)=C/CCC1=CCC2C(=O)OC(=O)C2C1 (configuration not stated) [listing 1 of 2 here] |  |  | IC50 [3]: 9 µM; IC50 [4]: 503 µM
3 | CC(C)=CCCC1=CCC(C(=O)O)C(C(=O)O)C1 (configuration not stated) | > 1000 µM | 900 µM | 
4 | CC(C)=CCC/C(C)=C/CCC1=CCC2C(=O)OC(=O)C2C1 (configuration not stated) [listing 2 of 2 here] | 190 µM | 136 µM | 
5 | CCCCCCCCCCCC(=O)OC(=O)CCCCCCCCCCC [DODECANOIC ANHYDRIDE] | 854 µM | 229 µM | 
6 | CC(C)=CCC/C(C)=C/C=C1\CCC(C(=O)O)C(C(=O)O)C1 (configuration not stated) | > 1000 µM | 420 µM | 
7 | C=C1CC(=O)OC1=O [ITACONIC ANHYDRIDE] | > 1000 µM | > 1000 µM | 
8 | CC(C)CCCC(C)CCCC(C)CCCC1=CCC(C(=O)O)C(C(=O)O)C1 (configuration not stated) | > 1000 µM | > 1000 µM | 
9 | CCCCCCCCC/C=C/CC1CC(=O)OC1=O (configuration not stated) | > 1000 µM | 401 µM | 
10 | CCCCCCCCCCCCCC/C(C(=O)O)=C(\C)C(=O)O [CHAETOMELLIC ACID A] |  | 92 µM | IC50 [5]: 34 µM
11 | CC(C)=CCCC1=CCC2C(=O)OC(=O)C2C1 (configuration not stated) | 449 µM | 40.2 µM | 
12 | COC(=O)C1CC=C(CCCC(C)CCCC(C)CCCC(C)C)CC1C(=O)OC (configuration not stated) |  | > 1000 µM | 
13 | CCCCCCCCC/C=C/CC(CC(=O)O)C(=O)O (configuration not stated) | 402 µM | > 1000 µM | 
14 | COC(=O)C1CC=C(CCC=C(C)C)CC1C(=O)OC (configuration not stated) |  |  | Ratio [6]: 1.8
15 | CCCCCCCCCCCCC(C(=O)O)C(C(=O)O)C(=O)O (configuration not stated) |  |  | Ratio [7]: 0.66
